The values that follow come from ChEMBL document CHEMBL4177770, “Discovery of MK-6169, a Potent Pan-Genotype Hepatitis C Virus NS5A Inhibitor with Optimized Activity against Common Resistance-Associated Substitutions” (J Med Chem, 2018).

Series [1] concerns T1, Nonstructural protein 5A (Hepatitis C virus), Q5L478 [Y93H].
T1 sequence (whole entry): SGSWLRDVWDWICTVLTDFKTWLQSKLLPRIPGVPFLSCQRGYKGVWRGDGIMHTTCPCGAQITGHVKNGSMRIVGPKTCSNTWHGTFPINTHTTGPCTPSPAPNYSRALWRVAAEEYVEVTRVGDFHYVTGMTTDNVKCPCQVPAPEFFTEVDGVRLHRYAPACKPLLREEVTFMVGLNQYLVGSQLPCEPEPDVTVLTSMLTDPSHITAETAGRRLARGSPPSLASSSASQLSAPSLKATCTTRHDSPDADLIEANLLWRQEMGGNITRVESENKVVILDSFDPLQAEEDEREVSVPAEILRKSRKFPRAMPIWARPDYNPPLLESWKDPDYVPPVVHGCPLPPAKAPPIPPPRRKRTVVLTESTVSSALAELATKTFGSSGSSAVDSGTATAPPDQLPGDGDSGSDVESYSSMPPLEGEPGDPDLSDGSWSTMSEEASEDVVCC
The series can be described thus: Inhibition of NS5A Y93H mutant in HCV genotype 1a infected in HuH7 replicon cells assessed as decrease in viral replication after 3 days by RT-PCR method. Format: cell-based. The settings on record: Hepatitis C virus subtype 1a. On the technique in general: Replicon systems follow genome replication, usually without infectious particles.

Series [2] in a line: Half life in Beagle dog at 1 mg/kg, iv by LC/MS method. It counts as ADME, organism-based, Canis lupus familiaris. Conditions: in vivo. The essentials:
(§1)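 Beagle dogs, two animals per group, dosed IV at 1 mg/kg in 60% PEG200. Plasma was prepared from collected blood by centrifugation, and compound was quantified by LC/MS.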

Series [3] in a line: Clearance in Beagle dog at 1 mg/kg, iv by LC/MS method. Format: ADME, organism-based, Canis lupus familiaris. The settings on record: in vivo. The essentials: as §1
A short description of series [4]: Oral bioavailability in Beagle dog at 5 mg/kg by LC/MS method. The settings on record: in vivo. It counts as ADME, organism-based, Canis lupus familiaris. The procedure, abridged:
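Beagle dogs, two animals per dosing group. Oral dose was given in 10% TWEEN. Blood was collected and spun to plasma, and plasma compound levels were measured by LC/MS.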

For series [5], the system named is NS3 (Hepatitis C virus), A3EZJ3 [R155K]. The series can be described thus: Inhibition of NS3 R155K mutant in HCV genotype 1a infected in HuH7 replicon cells assessed as decrease in viral replication after 3 days by RT-PCR method. Format: cell-based. Conditions: Hepatitis C virus subtype 1a.
Series [6] relates to T2, Nonstructural protein 5A (Hepatitis C virus), Q5L478 [Y93N].
T2 sequence (whole entry): T1 sequence (whole entry) with H93N
As to the kind of experiment: Inhibition of NS5A Y93N mutant in HCV genotype 1a infected in HuH7 replicon cells assessed as decrease in viral replication after 3 days by RT-PCR method. It counts as cell-based. The settings on record: Hepatitis C virus subtype 1a.

The test system of series [7] is Hepatitis C virus subtype 1a. As to the kind of experiment: Resistance ratio of EC90 for NS5A L31V mutant in HCV genotype 1a infected in HuH7 replicon cells to EC90 for NS5A in HCV genotype 1a infected in HuH7 replicon cells. Format: cell-based.
The test system of series [8] is Hepatitis C virus subtype 1a. As to the kind of experiment: Resistance ratio of EC90 for NS5A R81W mutant in HCV genotype 1a infected in HuH7 replicon cells to EC90 for NS5A in HCV genotype 1a infected in HuH7 replicon cells. It counts as cell-based.
Series [9] concerns the target T3, Nonstructural protein 5A (Hepatitis C virus) (UniProt Q5L478).
T3 sequence (whole entry): T1 sequence (whole entry) with H93Y
The series can be described thus: Inhibition of NS5A F28L mutant in HCV genotype 2a infected in HuH7 replicon cells assessed as decrease in viral replication after 3 days by RT-PCR method. Format: cell-based. The settings on record: Hepatitis C virus subtype 2a.

For series [10], the target named is T3, Nonstructural protein 5A (Hepatitis C virus). The series can be described thus: Inhibition of NS5A L31M mutant in HCV genotype 2a infected in HuH7 replicon cells assessed as decrease in viral replication after 3 days by RT-PCR method. Format: cell-based. The settings on record: Hepatitis C virus subtype 2a.
Series [11] is described as follows: Resistance ratio of EC90 for NS5A in HCV genotype 1b infected in HuH7 replicon cells to EC90 for NS5A in HCV genotype 1a infected in HuH7 replicon cells. Format: cell-based.
A short description of series [12]: Resistance ratio of EC90 for NS5A A92T mutant in HCV genotype 1b infected in HuH7 replicon cells to EC90 for NS5A in HCV genotype 1a infected in HuH7 replicon cells. Format: cell-based.
The nature of series [13]: Resistance ratio of EC90 for NS5A L31V mutant in HCV genotype 1b infected in HuH7 replicon cells to EC90 for NS5A in HCV genotype 1a infected in HuH7 replicon cells. It counts as cell-based.
The target in series [14] is T3, Nonstructural protein 5A (Hepatitis C virus). The series can be described thus: Inhibition of NS5A M31V mutant in HCV genotype 2b infected in HuH7 replicon cells assessed as decrease in viral replication after 3 days by RT-PCR method. Format: cell-based. Conditions: Hepatitis C virus subtype 2b.
Series [15] shares this target. The series can be described thus: Inhibition of NS5A L31F mutant in HCV genotype 3a infected in HuH7 replicon cells assessed as decrease in viral replication after 3 days by RT-PCR method. Format: cell-based. The settings on record: Hepatitis C virus subtype 3a.
Series [16] shares this target. As to the kind of experiment: Inhibition of NS5A L31V mutant in HCV genotype 3a infected in HuH7 replicon cells assessed as decrease in viral replication after 3 days by RT-PCR method. It counts as cell-based. The settings on record: Hepatitis C virus subtype 3a.
Series [17] has as its system T1, Nonstructural protein 5A (Hepatitis C virus), Q5L478 [Y93H]. The series can be described thus: Inhibition of NS5A Y93H mutant in HCV genotype 3a infected in HuH7 replicon cells assessed as decrease in viral replication after 3 days by RT-PCR method. Format: cell-based. Conditions: Hepatitis C virus subtype 3a.
A short description of series [18]: Resistance ratio of EC90 for NS5A A146S mutant in HCV genotype 2b infected in HuH7 replicon cells to EC90 for NS5A in HCV genotype 1a infected in HuH7 replicon cells. It counts as cell-based.

Residue numbers refer to the chain shown, from its start.

Usually EC90 stands for the concentration at which the effect reaches the 90% level. As a reminder, the half-life is how long it takes for the measured level to halve. A low value points to fast loss. Usually clearance stands for the volume of plasma or blood freed of the substance per unit of time. The low end stands for inefficient removal, the high end for efficient removal. Usually bioavailability stands for the share of a dose that reaches the circulation, judged against a reference dose that is usually intravenous. Low readings indicate poor availability, high ones good availability. Turning to `COC(=O)N[C@H](C(=O)N1CCC[C@H]1c1ncc(-c2cc(F)c3c(c2)O[C@@H](c2ccc(C4CC4)s2)n2c-3cc3cc(-c4cnc([C@@H]5CCCN5C(=O)[C@@H](NC(=O)OC)[C@@H]5CCOC(C)(C)C5)[nH]4)ccc32)[nH]1)C(C)C`, the 90% effect concentration (EC90) is 0.033 nM in series [1]; 0.0019 nM in series [5]; 0.069 nM in [6]; 0.0005 nM in series [9]; 0.025 nM in [10]; 0.019 nM in series [14]. Moreover, the EC90 in series [15] was determined as 0.29 nM; in series [16], 3.2 nM; in series [17], 2.4 nM. Besides, the half-life in [2] is 5.8 h. The clearance in series [3] came out at 2.9 mL/min/kg. In [4], this molecule returned a bioavailability of 14.9%. For the same molecule, the Ratio is 1 in series [7]; under 1 in series [8]; 1 in series [11]; 1 in [12]; 1 in series [13]; 1 in series [18].
